Reference: ChEMBL document CHEMBL3120144, “Design, synthesis and molecular modeling of aloe-emodin derivatives as potent xanthine oxidase inhibitors” (Eur J Med Chem, 2014)

How the values were obtained:
[1] = target: T1, Xanthine dehydrogenase/oxidase (Bos taurus, UniProt P80457); assay: Inhibition of bovine xanthine oxidase using xanthine as substrate measured for 6 mins at 50 uM at 25 degC by spectrophotometry; conditions: cattle, 0.1 h
Summary of the method: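 Xanthine substrate, 25 °C, in 50 mM K₂HPO₄ buffer at pH 7.8. Xanthine was added as an 84.8 μg/mL solution in the same buffer; this is the added solution's concentration, not the final one. Test compounds were dissolved in DMSO and added at various concentrations.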

[2] = target: T1, Xanthine dehydrogenase/oxidase; assay: Inhibition of bovine xanthine oxidase using xanthine as substrate measured for 6 mins at 25 degC by spectrophotometry
[3] = target: T1, Xanthine dehydrogenase/oxidase; assay: Mixed-type inhibition of bovine xanthine oxidase using xanthine as substrate at 1.4 to 5.6 uM by Lineweaver-Burk plot; conditions: cattle

T1 sequence (P80457 whole entry): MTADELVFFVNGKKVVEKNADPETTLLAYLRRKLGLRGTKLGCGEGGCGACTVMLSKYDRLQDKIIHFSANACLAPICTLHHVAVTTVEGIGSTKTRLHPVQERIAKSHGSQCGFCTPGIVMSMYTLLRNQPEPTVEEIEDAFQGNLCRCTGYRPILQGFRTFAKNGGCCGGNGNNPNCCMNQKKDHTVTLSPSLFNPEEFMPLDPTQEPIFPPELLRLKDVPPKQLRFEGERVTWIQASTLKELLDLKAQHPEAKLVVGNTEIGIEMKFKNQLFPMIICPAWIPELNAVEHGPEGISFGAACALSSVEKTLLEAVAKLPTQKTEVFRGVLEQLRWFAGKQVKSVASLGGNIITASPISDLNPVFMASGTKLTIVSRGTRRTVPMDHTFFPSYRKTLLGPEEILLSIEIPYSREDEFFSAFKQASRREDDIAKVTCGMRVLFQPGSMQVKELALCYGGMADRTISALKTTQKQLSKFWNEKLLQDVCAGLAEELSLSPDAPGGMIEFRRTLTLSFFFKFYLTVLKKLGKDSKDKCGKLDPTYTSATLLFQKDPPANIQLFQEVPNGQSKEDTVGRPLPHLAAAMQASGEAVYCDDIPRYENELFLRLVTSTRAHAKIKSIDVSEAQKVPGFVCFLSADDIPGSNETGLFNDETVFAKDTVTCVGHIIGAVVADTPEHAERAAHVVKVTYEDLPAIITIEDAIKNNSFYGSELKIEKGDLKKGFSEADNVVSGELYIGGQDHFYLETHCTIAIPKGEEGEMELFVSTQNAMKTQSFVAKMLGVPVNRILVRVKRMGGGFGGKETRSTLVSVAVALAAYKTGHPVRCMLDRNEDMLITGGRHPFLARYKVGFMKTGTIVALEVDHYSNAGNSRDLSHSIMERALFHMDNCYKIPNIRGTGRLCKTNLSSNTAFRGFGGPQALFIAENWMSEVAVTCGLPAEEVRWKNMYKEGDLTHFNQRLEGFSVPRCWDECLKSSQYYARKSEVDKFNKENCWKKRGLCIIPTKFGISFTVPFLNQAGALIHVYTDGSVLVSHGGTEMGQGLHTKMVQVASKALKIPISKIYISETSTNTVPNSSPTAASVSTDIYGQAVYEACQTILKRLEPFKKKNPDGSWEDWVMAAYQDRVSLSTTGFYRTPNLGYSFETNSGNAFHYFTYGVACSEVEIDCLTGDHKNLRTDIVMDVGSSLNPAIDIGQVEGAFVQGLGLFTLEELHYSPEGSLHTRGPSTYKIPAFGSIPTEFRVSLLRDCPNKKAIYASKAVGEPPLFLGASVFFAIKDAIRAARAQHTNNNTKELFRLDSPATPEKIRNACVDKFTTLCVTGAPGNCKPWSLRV

For `COc1cccc2c1C(=O)c1c(OC)cc(C[N+](C)(C)C)cc1C2=O`, the inhibition at 50 µM [1] was under 10%.
`COc1cccc2c1C(=O)c1c(OC)cc(C[N+](C)(C)c3ccccc3)cc1C2=O` showed an inhibition at 50 µM [1] of under 10%.
`COc1cccc2c1C(=O)c1c(OC)cc(CO)cc1C2=O` was tested, and the inhibition at 50 µM [1] was 9.77%.
With `O=Cc1cc(O)c2c(c1)C(=O)c1cccc(O)c1C2=O` the IC50 [2] was 2.79 µM, the “inhibition (INH)” value ([2]; cattle, 0.1 h) was “Dose-dependent effect” and the inhibition at 50 µM [1] was 93.3%. The “inhibition (INH)” value [3] was “Active”.
With `COc1cccc2c1C(=O)c1c(OC)cc(C=O)cc1C2=O` the inhibition at 50 µM [1] was 36.5%.
Molecule `COc1cccc2c1C(=O)c1c(OC)cc(/C=N/O)cc1C2=O` has an inhibition at 50 µM [1] of under 10%.
Molecule `COc1cccc2c1C(=O)c1c(OC)cc(/C=N/N)cc1C2=O` has an inhibition at 50 µM [1] of under 10%.
Work on `COc1cccc2c1C(=O)c1c(OC)cc(/C=N/c3ccccc3)cc1C2=O` yielded an inhibition at 50 µM [1] of 17.5%.
In the case of `CC(=O)OC[C@H]1OC(OC(C)=O)[C@H](/N=C/c2cc(O)c3c(c2)C(=O)c2cccc(O)c2C3=O)[C@H](OC(C)=O)[C@@H]1OC(C)=O` (stereo not given in full), the IC50 [2] is reported as 8.43 µM and the inhibition at 50 µM [1] is reported as 93.4%.
`O=C1c2cccc(O)c2C(=O)c2c(O)cc(CCl)cc21` was tested, and the inhibition at 50 µM [1] was 18.4%.
`COc1cccc2c1C(=O)c1c(OC)cc(CCl)cc1C2=O` was tested, and the inhibition at 50 µM [1] was 14.3%.
In the case of `O=C1c2cccc(O)c2C(=O)c2c(O)cc(C[n+]3ccccc3)cc21`, the inhibition at 50 µM [1] is reported as under 10%.
In the case of `C[N+](C)(C)Cc1cc(O)c2c(c1)C(=O)c1cccc(O)c1C2=O`, the IC50 [2] is reported as 18.7 µM and the inhibition at 50 µM [1] is reported as 68.8%.
Work on `C[N+](C)(Cc1cc(O)c2c(c1)C(=O)c1cccc(O)c1C2=O)c1ccccc1` yielded an inhibition at 50 µM [1] of under 10%.
For `COc1cccc2c1C(=O)c1c(OC)cc(C[n+]3ccccc3)cc1C2=O`, the inhibition at 50 µM [1] was under 10%.
`O=C1c2cccc(O)c2C(=O)c2c(O)cc(/C=N/c3ccccc3)cc21` showed an IC50 [2] of 3.87 µM and an inhibition at 50 µM [1] of 94.5%.
With `CC(=O)OC[C@H]1OC(OC(C)=O)[C@H](NC(=O)c2cc(O)c3c(c2)C(=O)c2cccc(O)c2C3=O)[C@H](OC(C)=O)[C@@H]1OC(C)=O` (stereo not given in full) the inhibition at 50 µM [1] was 7.2%.
In the case of `O=C1c2cccc(O)c2C(=O)c2c(O)cc(CO)cc21` [ALOE-EMODIN], the inhibition at 50 µM [1] is reported as 22.5%.
Molecule `O=C(O)c1cc(O)c2c(c1)C(=O)c1cccc(O)c1C2=O` [RHEIN] has an inhibition at 50 µM [1] of 3.63%.
